Test results from ChEMBL document CHEMBL4813992, “Ring closure strategy leads to potent RIPK3 inhibitors” (Eur J Med Chem, 2021).
Calls of active or inactive are those of the source. The calls are words filed in the database; no cut-off is given here.

Legend:
[1] = test system: HT-29; assay: Anti-necroptotic activity in human HT-29 cells assessed as inhibition of TNFalpha/Z-VAD-fmk (TSZ)-induced necroptosis by measuring increase in cell viability by celltiter-glo luminescent cell viability assay; format: functional, cell-based
Procedure, shortened: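 HT-29 cells or MEFs were pretreated with compound or DMSO for 1 h, then stimulated with TNF (20 ng/mL), Smac mimetic (100 nM) and z-VAD. Viability was read as ATP level by CellTiter-Glo (24 h per methods; 40 h per legends). EC50 is the geometric mean of at least two runs ± SEM.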

[2] = target: Activin receptor type-1B (Homo sapiens, UniProt P36896); assay: Inhibition of human ALK4 using ATP as substrate incubated for 120 mins by ADP-glo based luminescence assay
[3] = target: Receptor-interacting serine/threonine-protein kinase 3 (Homo sapiens, UniProt Q9Y572); assay: Binding affinity to human wild type RIPK3 (M1/Q307) expressed in bacterial expression system by Kinomescan method
Procedure, shortened: (§1)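 KINOMEscan competition binding assay. Kinases were expressed as tags on T7 phage grown in E. coli BL21, or produced in HEK-293 cells and DNA-tagged. Kinase, ligand-loaded streptavidin beads and compound were combined in binding buffer (20% SeaBlock, 0.17x PBS, 0.05% Tween 20, 6 mM DTT) for 1 h at room temperature with shaking. Bound kinase was read by qPCR.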

[4] = target: Receptor-interacting serine/threonine-protein kinase 1 (Homo sapiens, UniProt Q13546); assay: Binding affinity to human wild type RIPK1 (M1/K305) expressed in bacterial expression system by Kinomescan method; procedure, shortened: as §1
[5] = target: Receptor-interacting serine/threonine-protein kinase 1 (Homo sapiens) (UniProt Q13546); assay: Inhibition of human RIPK1 using ATP and substrate at 10 uM incubated for 120 mins by ADP-glo based luminescence assay
[6] = target: Epidermal growth factor receptor (Homo sapiens, UniProt P00533); assay: Inhibition of EGFR (unknown origin) using FAM-labeled peptide as substrate preincubated for 10 mins followed by substrate addition measured after 60 mins in presence of ATP by caliper mobility shift assay
[7] = target: Platelet-derived growth factor receptor alpha (Homo sapiens, UniProt P16234); assay: Inhibition of PDGFRA (unknown origin) using FAM-labeled peptide as substrate preincubated for 10 mins followed by substrate addition measured after 60 mins in presence of ATP by caliper mobility shift assay
[8] = target: CDK4/Cyclin D3 (Homo sapiens, UniProt P11802); assay: Inhibition of CDK4/Cyclin D3 (unknown origin) using FAM-labeled peptide as substrate preincubated for 10 mins followed by substrate addition measured after 60 mins in presence of ATP by caliper mobility shift assay; format: protein-complex assay
[9] = target: Serine/threonine-protein kinase B-raf (Homo sapiens, UniProt P15056); assay: Inhibition of BRAF (unknown origin) in presence of ATP by Lanthascreen TR-FRET assay
[10] = target: Serine/threonine-protein kinase mTOR (Homo sapiens, UniProt P42345); assay: Inhibition of mTOR (unknown origin) using ATP as substrate after 60 mins by Lance ultra assay
[11] = target: Phosphatidylinositol 4,5-bisphosphate 3-kinase catalytic subunit alpha isoform (Homo sapiens, UniProt P42336); assay: Inhibition of human PI3Kalpha using ATP as substrate at 25 uM incubated for 60 mins by ADP-glo based luminescence assay
[12] = target: CYP1A2 (Homo sapiens, UniProt P05177); assay: Inhibition of CYP1A2 (unknown origin) at 10 uM incubated for 20 mins by LC-MS/MS analysis; format: ADME
[13] = target: CYP2C9 (Homo sapiens, UniProt P11712); assay: Inhibition of CYP2C9 (unknown origin) at 10 uM incubated for 20 mins by LC-MS/MS analysis; format: ADME
[14] = target: CYP2C19 (Homo sapiens, UniProt P33261); assay: Inhibition of CYP2C19 (unknown origin) at 10 uM incubated for 20 mins by LC-MS/MS analysis; format: ADME
[15] = target: CYP2D6 (Homo sapiens, UniProt P10635); assay: Inhibition of CYP2D6 (unknown origin) at 10 uM incubated for 20 mins by LC-MS/MS analysis; format: ADME
[16] = target: T1, CYP3A4 (Homo sapiens, UniProt P08684); assay: Inhibition of CYP3A4 (unknown origin) at 10 uM using midazolam as substrate incubated for 20 mins by LC-MS/MS analysis; format: ADME; conditions: probe midazolam
[17] = target: T1, CYP3A4; assay: Inhibition of CYP3A4 (unknown origin) at 10 uM using testosterone as substrate incubated for 20 mins by LC-MS/MS analysis; format: ADME; conditions: probe testosterone
[18] = target: Voltage-gated inwardly rectifying potassium channel KCNH2 (Homo sapiens, UniProt Q12809); assay: Inhibition of human ERG expressed in CHO-K1 cells by QPatch - automated patch-clamp technology; format: cell-based
[19] = Protein binding in human plasma by LC-MS/MS analysis; format: ADME, cell-free; conditions: read-out: PPB (converted)
[20] = Protein binding in rat plasma by LC-MS/MS analysis; format: ADME, cell-free; conditions: read-out: PPB (converted)
[21] = Protein binding in mouse plasma by LC-MS/MS analysis; format: ADME, cell-free; conditions: read-out: PPB (converted)
[22] = Apparent permeability of the compound across apical to basolateral side in human Caco-2 cells; format: ADME, cell-based; conditions: read-out: permeability
[23] = Apparent permeability of the compound across basolateral to apical side in human Caco-2 cells; format: ADME, cell-based; conditions: read-out: permeability
[24] = Efflux ratio of apparent permeability across basolateral to apical side over apical to basolateral side in human Caco-2 cells; format: ADME, cell-based
[25] = Metabolic stability in human liver microsomes assessed as half life by LC-MS/MS analysis; format: ADME, Microsome
[26] = Metabolic stability in mouse liver microsomes assessed as half life by LC-MS/MS analysis; format: ADME, Microsome
[27] = Metabolic stability in human liver microsomes assessed as intrinsic clearance by LC-MS/MS analysis; format: ADME, Microsome
[28] = Metabolic stability in mouse liver microsomes assessed as intrinsic clearance by LC-MS/MS analysis; format: ADME, Microsome
[29] = test system: Mus musculus; assay: Anti-necroptosis activity against TNFalpha-induced C57BL/6J mouse systemic inflammatory response syndrome model assessed as reduction in hypothermia at 5 mg/kg, ip measured after 15 mins; format: functional, organism-based
Procedure, shortened: (§2)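 C57BL/6 mice were given vehicle (sterile PBS with 40% PEG400) or compound at 5 mg/kg i.p. about 15 min before i.v. mouse TNFa ([…]). Body temperature and survival were monitored. Temperature changes are shown as means ± SEM per group.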

[30] = test system: Mus musculus; assay: Anti-necroptosis activity against TNFalpha-induced C57BL/6J mouse systemic inflammatory response syndrome model assessed as reduction in lethal shock at 5 mg/kg, ip measured after 15 mins; format: functional, organism-based; procedure, shortened: as §2
[31] = test system: Mus musculus; assay: Antiinflammatory activity in TNFalpha-induced C57BL/6J mouse systemic inflammatory response syndrome model assessed as reduction in IL-6 production in serum at 5 mg/kg, ip measured 4 hrs after TNFalpha stimulation by ELISA; format: functional, organism-based
Procedure, shortened: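 C57BL/6 mice were dosed i.p. at 5 mg/kg in PBS/40% PEG400 about 15 min before i.v. mouse TNFa ([…]). Mice were killed 4 h after TNFa and serum IL-6 was measured by ELISA.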

[32] = target: Mixed lineage kinase domain-like protein (Homo sapiens) (UniProt Q8NB16); assay: Inhibition of MLKL (unknown origin) polymerization
[33] = target: Receptor-interacting serine/threonine-protein kinase 2 (Homo sapiens) (UniProt O43353); assay: Inhibition of RIPK2 (unknown origin) at 10 uM
[34] = test system: MEF; assay: Anti-necroptotic activity in mouse MEF cells assessed as inhibition of TNFalpha/Smac mimetic/Z-VAD-fmk (TSZ)-induced necroptosis by measuring increase in cell viability by celltiter-glo luminescent cell viability assay
[35] = test system: HT-29; assay: Cytotoxicity against human HT-29 cells assessed as cell death at 20 uM by celltiter-glo luminescent cell viability assay; format: cell-based; conditions: ht-29, 20 µM
Procedure, shortened: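 HT-29 cells were given a compound concentration gradient without TSZ stimulation. Viability was read as ATP level by luminescence. Cell death above 30% at 20 µM was scored as significant toxicity.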

Activin receptor type-1B, sequence (P36896 whole entry): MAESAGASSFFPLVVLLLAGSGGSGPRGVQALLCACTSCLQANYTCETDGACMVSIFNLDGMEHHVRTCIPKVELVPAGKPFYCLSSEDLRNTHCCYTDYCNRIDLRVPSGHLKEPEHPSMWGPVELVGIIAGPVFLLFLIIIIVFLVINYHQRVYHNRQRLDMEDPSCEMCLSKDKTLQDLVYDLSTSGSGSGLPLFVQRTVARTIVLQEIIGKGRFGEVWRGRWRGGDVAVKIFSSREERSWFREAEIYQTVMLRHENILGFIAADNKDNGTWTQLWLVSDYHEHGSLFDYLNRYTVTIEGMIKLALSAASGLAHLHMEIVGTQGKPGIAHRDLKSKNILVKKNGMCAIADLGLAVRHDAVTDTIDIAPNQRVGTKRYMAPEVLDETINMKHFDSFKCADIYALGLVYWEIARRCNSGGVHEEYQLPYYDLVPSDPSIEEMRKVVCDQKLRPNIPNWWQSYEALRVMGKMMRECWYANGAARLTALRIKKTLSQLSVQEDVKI
T1 sequence (P08684 whole entry): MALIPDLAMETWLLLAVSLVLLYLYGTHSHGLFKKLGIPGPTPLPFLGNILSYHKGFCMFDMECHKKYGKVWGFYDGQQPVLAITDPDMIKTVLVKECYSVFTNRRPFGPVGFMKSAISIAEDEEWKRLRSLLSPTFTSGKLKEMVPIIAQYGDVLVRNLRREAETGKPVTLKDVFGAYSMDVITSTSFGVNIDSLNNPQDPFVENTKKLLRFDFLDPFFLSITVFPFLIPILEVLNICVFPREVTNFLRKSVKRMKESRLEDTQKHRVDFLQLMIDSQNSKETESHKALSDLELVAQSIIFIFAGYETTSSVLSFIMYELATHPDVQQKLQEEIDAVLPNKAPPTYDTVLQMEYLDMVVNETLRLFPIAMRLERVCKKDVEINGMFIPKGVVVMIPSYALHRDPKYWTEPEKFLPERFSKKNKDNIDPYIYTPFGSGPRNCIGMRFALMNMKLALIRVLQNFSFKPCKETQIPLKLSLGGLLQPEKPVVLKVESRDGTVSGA
Receptor-interacting serine/threonine-protein kinase 2 (Homo sapiens), sequence (O43353 whole entry): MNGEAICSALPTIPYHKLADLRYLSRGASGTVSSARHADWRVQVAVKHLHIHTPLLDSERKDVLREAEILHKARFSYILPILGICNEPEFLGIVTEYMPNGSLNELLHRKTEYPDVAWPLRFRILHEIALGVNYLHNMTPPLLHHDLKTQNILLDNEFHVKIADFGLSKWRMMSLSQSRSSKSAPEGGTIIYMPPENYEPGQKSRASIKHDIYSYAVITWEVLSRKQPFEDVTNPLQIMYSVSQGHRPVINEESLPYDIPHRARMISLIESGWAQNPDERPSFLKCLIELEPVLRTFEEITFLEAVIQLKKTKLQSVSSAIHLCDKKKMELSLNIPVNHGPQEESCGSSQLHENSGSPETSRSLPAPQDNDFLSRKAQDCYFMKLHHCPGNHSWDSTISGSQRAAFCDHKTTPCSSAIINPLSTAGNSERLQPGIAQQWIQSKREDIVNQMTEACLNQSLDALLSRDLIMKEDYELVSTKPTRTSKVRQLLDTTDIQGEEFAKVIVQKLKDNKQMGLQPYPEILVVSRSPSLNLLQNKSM
CDK4/Cyclin D3, sequence (P11802 whole entry): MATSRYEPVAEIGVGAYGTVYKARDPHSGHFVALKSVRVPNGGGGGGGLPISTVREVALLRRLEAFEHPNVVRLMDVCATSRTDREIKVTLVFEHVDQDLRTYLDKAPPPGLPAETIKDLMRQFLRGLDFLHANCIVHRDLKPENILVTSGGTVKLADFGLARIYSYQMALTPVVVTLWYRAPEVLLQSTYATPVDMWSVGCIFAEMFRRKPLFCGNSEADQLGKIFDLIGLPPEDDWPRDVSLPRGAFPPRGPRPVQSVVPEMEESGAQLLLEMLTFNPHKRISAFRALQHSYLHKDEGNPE
CDK4/Cyclin D3, sequence (P30281 whole entry, further chain): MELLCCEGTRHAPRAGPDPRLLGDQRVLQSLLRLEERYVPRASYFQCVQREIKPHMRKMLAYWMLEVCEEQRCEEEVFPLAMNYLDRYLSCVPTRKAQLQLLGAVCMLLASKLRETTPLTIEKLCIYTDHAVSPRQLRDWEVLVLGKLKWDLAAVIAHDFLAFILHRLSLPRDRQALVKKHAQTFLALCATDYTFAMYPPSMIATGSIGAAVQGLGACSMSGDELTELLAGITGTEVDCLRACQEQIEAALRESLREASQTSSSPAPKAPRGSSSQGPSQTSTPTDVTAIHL
CYP2C9, sequence (P11712 whole entry): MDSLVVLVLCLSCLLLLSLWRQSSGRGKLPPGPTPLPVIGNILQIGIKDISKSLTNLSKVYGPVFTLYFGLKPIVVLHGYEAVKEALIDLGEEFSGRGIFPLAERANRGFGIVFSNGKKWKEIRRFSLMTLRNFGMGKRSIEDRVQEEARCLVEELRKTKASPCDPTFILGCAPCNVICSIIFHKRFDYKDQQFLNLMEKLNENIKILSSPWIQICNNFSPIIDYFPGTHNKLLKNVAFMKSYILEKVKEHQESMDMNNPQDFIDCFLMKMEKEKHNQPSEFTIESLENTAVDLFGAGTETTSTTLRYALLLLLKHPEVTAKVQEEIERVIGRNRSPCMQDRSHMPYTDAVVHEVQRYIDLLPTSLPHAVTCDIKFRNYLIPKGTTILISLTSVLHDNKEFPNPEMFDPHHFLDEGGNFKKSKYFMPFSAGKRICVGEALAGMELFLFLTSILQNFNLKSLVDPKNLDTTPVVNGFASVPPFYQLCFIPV
Epidermal growth factor receptor, sequence (P00533 whole entry): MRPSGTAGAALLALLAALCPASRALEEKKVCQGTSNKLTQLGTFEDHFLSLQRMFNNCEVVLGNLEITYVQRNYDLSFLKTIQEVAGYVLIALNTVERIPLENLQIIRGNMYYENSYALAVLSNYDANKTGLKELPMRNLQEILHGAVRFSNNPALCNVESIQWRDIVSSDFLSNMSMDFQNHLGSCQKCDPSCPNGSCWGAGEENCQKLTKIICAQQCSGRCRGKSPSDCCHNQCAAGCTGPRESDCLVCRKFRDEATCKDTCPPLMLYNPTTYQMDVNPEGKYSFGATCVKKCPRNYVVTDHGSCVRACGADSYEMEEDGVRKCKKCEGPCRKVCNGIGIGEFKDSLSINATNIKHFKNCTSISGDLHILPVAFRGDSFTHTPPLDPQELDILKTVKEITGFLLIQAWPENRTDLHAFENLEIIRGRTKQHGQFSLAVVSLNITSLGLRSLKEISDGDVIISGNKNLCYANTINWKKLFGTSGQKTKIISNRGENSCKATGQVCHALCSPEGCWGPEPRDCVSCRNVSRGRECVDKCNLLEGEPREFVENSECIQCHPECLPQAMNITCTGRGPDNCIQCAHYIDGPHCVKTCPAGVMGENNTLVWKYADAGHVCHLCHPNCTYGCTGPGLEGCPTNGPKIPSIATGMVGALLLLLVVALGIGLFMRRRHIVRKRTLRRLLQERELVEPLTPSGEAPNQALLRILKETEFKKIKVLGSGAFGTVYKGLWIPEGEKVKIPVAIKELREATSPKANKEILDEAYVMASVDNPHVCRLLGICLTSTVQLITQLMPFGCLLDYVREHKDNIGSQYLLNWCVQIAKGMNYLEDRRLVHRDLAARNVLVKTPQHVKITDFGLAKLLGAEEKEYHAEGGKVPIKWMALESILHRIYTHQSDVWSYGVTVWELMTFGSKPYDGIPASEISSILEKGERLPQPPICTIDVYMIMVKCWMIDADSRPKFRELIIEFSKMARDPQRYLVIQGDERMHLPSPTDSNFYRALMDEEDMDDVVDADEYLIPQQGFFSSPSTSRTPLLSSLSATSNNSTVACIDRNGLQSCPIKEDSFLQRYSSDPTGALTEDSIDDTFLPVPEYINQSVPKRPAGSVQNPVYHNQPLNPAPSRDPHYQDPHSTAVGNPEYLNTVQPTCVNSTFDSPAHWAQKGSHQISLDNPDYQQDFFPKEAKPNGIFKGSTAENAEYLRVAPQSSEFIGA
CYP1A2, sequence (P05177 whole entry): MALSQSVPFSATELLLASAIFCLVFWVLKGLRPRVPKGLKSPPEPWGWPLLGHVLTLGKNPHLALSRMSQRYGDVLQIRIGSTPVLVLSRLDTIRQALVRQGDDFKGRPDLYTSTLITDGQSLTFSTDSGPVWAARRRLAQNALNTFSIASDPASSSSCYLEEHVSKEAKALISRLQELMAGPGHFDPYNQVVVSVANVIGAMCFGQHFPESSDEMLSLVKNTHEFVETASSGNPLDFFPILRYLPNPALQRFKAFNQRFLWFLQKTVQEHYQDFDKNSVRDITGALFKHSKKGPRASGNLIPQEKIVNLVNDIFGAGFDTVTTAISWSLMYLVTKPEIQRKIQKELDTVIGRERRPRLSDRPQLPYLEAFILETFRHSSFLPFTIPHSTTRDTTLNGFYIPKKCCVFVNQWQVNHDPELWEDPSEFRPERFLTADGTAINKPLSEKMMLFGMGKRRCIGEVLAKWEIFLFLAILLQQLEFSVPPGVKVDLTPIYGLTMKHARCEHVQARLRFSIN
CYP2C19, sequence (P33261 whole entry): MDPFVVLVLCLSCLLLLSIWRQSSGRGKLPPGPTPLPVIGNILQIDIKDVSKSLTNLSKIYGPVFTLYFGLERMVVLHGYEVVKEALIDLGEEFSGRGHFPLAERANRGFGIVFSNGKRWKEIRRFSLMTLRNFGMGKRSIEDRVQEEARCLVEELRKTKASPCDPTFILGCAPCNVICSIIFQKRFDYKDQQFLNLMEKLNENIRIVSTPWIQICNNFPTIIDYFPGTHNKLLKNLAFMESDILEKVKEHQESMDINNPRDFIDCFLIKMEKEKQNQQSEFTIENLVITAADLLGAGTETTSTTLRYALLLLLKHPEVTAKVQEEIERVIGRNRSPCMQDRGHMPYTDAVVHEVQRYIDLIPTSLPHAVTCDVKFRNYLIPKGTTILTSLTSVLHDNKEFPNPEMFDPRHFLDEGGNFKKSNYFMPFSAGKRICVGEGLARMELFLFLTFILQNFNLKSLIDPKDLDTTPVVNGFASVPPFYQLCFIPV

CC1(C)C(=O)c2cc3nccc(Nc4n[nH]c5ccc(F)cc45)c3cc2S1(=O)=O
EC50 [1]: > 20 µM

O=C(O)c1ccc(-c2nc(-c3ccc4c(c3)OCO4)c(-c3ccccn3)[nH]2)cc1
IC50 [2]: 0.158 µM

O=S1(=O)CC2(OCCO2)c2cc3nccc(Nc4ccc5scnc5c4)c3cc21
EC50 [1]: 0.42 µM | Kd [3]: 0.0072 µM | Kd [4]: 5.95 µM | inhibition [5]: inactive | IC50 [6]: > 10 µM | IC50 [7]: 0.152 µM | IC50 [8]: > 10 µM | IC50 [9]: 1.36 µM | IC50 [10]: > 10 µM | IC50 [11]: 7.77 µM | inhibition at 20 min, 10 µM [12]: 37% | inhibition at 20 min, 10 µM [13]: -6.33% | inhibition at 20 min, 10 µM [14]: 19.9% | inhibition at 20 min, 10 µM [15]: -5.26% | inhibition at 20 min, 10 µM [16]: -13.7% | inhibition at 20 min, 10 µM [17]: 9.6% | IC50 [18]: > 30 µM | fraction unbound [19]: 0.029 | fraction unbound [20]: 0.013 | fraction unbound [21]: 0.027 | Papp A→B [22]: 35.2 ×10⁻⁶ cm/s | Papp B→A [23]: 25.3 ×10⁻⁶ cm/s | efflux ratio [24]: 0.72 | half-life [25]: 28.8 min | half-life [26]: 20.3 min | CLH [27]: 60.5 mL/min/kg | CLH [28]: 269 mL/min/kg | Activity [29]: Active | Activity [30]: Active | Activity [31]: Active | inhibition [32]: inactive | inhibition [33]: Active | IC50 [2]: 3.74 µM | EC50 [34]: 0.54 µM

C=C1c2cc3nccc(Nc4ccc5scnc5c4)c3cc2S(=O)(=O)C1(C)C
EC50 [1]: 1.03 µM

Cc1n[nH]c(Nc2ccnc3cc4c(cc23)S(=O)(=O)C(C)(C)C4=O)c1C
EC50 [1]: > 20 µM

O=S1(=O)CC2(CCCO2)c2cc3nccc(Nc4ccc5scnc5c4)c3cc21 (stereo not drawn)
EC50 [1]: 3.96 µM

CC1(C)C(O)(C2CC2)c2cc3nccc(Nc4ccc5scnc5c4)c3cc2S1(=O)=O (stereo not drawn)
EC50 [1]: > 20 µM

CCC1(C)C(=O)c2cc3nccc(Nc4ccc5scnc5c4)c3cc2S1(=O)=O (stereo not drawn)
EC50 [1]: > 20 µM

CC(C)S(=O)(=O)c1ccc2nccc(Nc3ccc4scnc4c3)c2c1
EC50 [1]: 1.51 µM | inhibition [33]: Active | EC50 [34]: 2.51 µM

O=S1(=O)CC2(COC2)c2cc3nccc(Nc4ccc5scnc5c4)c3cc21
EC50 [1]: > 20 µM

CC1(C)C(O)c2cc3nccc(Nc4ccc5scnc5c4)c3cc2S1(=O)=O (stereo not drawn)
EC50 [1]: 2.19 µM

O=C1CS(=O)(=O)c2cc3c(Nc4ccc5scnc5c4)ccnc3cc21
EC50 [1]: 3.81 µM

O=S1(=O)CCc2cc3nccc(Nc4ccc5scnc5c4)c3cc21
EC50 [1]: 2.28 µM

CC1COC2(CS(=O)(=O)c3cc4c(Nc5ccc6scnc6c5)ccnc4cc32)O1 (stereo not drawn)
EC50 [1]: 1.07 µM

CC1(CC2CC2)C(=O)c2cc3nccc(Nc4ccc5scnc5c4)c3cc2S1(=O)=O (stereo not drawn)
EC50 [1]: > 20 µM

CC1(C)C(=O)c2cc3nccc(Nc4cc(O)ccc4F)c3cc2S1(=O)=O
EC50 [1]: 0.33 µM | Activity [35]: > 30%

CC1(O)c2cc3nccc(Nc4ccc5scnc5c4)c3cc2S(=O)(=O)C1(C)C (stereo not drawn)
EC50 [1]: > 20 µM

CC1(C)C(=O)c2cc3nccc(Nc4cc(O)c(F)cc4F)c3cc2S1(=O)=O
EC50 [1]: 1.03 µM | Activity [35]: > 30%

CC1(C)C(=O)c2cc3nccc(Nc4ccc5scnc5c4)c3cc2S1(=O)=O
EC50 [1]: 2.23 µM

Cc1ccc(O)cc1Nc1ccnc2cc3c(cc12)S(=O)(=O)C(C)(C)C3=O
EC50 [1]: 0.43 µM | Activity [35]: > 30%
